We go through 167 variants from the RNAGym collection of RNA variant scans (doi:10.1126/science.aae0568).

Fewer inactive variants are shown than the library holds.

Sequences and labels used below:
B1: tRNA (parent)
chain: GUUCCGUUGGCGUAAUGGUAACGCGUCUCCCUCCUAAGGAGAAGACUGCGGGUUCGAGUCCCGUACGGAACG

Variants of B1 are the subject of this series. The series is described as follows: yeast fitness relative to wild type (ratio to wild type); higher = fitter; tRNA-Arg(CCU), competitive growth, 37 C, YPD. In a few lines: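 The tRNA-Arg(CCU) gene variants were made by chemical synthesis with a 3% per-site mutation rate at 69 sites and inserted at the native genomic locus of Saccharomyces cerevisiae. After pooling, the strains were competed in YPD at 37°C for 24 hours in six parallel replicates. Gene amplicons from the start population and each end population were read by 100-nucleotide paired-end sequencing, and Darwinian fitness relative to wild type was taken from genotype frequency changes. Genotypes needed ≥ 100 starting reads, and estimates < 0.5 were set to 0.5.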
Regarding A15U C24U A37U U54G, the yeast fitness is at most 0.5.

On to A15G G38A A40C G41C C49U, for which the yeast fitness was 0.597. Take A15U A42G: the yeast fitness was 0.746.

A15G A45U A70U: the yeast fitness is 0.692.

With A15U A69C, the yeast fitness came out at 0.77.

Consider A15G G17A U19A U32G, for which the yeast fitness is at most 0.5.

On to U16A C22A G23C C34U A36G A40U, for which the yeast fitness is at most 0.5.

On to U16A A21G C22U G48C G63C, for which the yeast fitness was at most 0.5.

On to U16A A42U U53A, for which the yeast fitness is at most 0.5. With A15U C60G C61U G68A the figure was at most 0.5; with A15U A57C, 0.637.

For the variant A15U A57G, the yeast fitness came to 0.927.

As for A15C G67C, the yeast fitness is 0.684. In the case of A15G G17C C33A G56C A65C G68A, the yeast fitness was at most 0.5. With A15G A20U C29G A43G G67A, the yeast fitness was at most 0.5. For the variant A15G C30G G39C, the yeast fitness is at most 0.5. For A15G C30U A69U, the yeast fitness was found to be 0.609. For the variant A15G G44A G50C, the yeast fitness was at most 0.5. With A15U C46A G68U A70C the figure was at most 0.5. Take A15U C30G C61U G68A: the yeast fitness was at most 0.5. Turning to A15U C33U G44C C55A, the yeast fitness is at most 0.5. In the case of A15U A20G A37C, the yeast fitness is at most 0.5. With U16A C22U U26C U54G C66A, the yeast fitness is 0.58. Take A15U C22G G52A A65U: the yeast fitness was at most 0.5. Take A15G C33U A40G G51C A57U: the yeast fitness was at most 0.5.

With A15U G63C C66G, the yeast fitness was at most 0.5.

Regarding A15U G39C U47C, the yeast fitness was at most 0.5. For A15C G52C, the yeast fitness amounted to 0.575. With A15C U28C G48C, the yeast fitness is at most 0.5. Take A15U A43U C62U: the yeast fitness amounted to 0.611. Turning to A15U C31U C49U G52A A57U G58C, the yeast fitness was at most 0.5.

For A15G G56A A65C, the yeast fitness was 0.619. For the variant A15U C30U A37G, the yeast fitness was at most 0.5. For the variant A15U A65C G67A, the yeast fitness is at most 0.5.

In the case of A15C U16A A21G U26A C30U C61A A69U, the yeast fitness turned out to be 0.575.

Regarding A15G A42C C46A, the yeast fitness is at most 0.5. With U16C C22A C30U C31G the figure was at most 0.5; with U16A C30G G50A C60A, 0.547; with U16A G41A, 1.1. Regarding A15C U16A A21G U26A C30U, the yeast fitness is at most 0.5. As for U16A C46G A57G C61A, the yeast fitness is at most 0.5. With A15G A57G the figure was 0.899. A15G A57C: the yeast fitness was determined as 0.636. Take U16A U19A C46U C61G: the yeast fitness is 0.571. For A15U G23A C60G, the yeast fitness was at most 0.5.

A15C U35C U47C: the yeast fitness is at most 0.5.

Consider A15G C31G G44C C46G, for which the yeast fitness came out at 0.647. For the variant A15G C49U C61U, the yeast fitness stood at 0.672. The same measure for A15U U19G: 0.631; for A15G C46G G67A: 0.623; for A15G C30G G63A: at most 0.5. The same measure for A15U G25C G68A: at most 0.5. For A15U A21C G39C U54A, the yeast fitness is at most 0.5.

Take A15U A21C C29U C30A G38A: the yeast fitness was at most 0.5. Turning to A15G A20C C34U U59G, the yeast fitness was 0.705. As to U16A G17A C22G C61U G68C, the yeast fitness amounted to 0.659. For A15G C49G C55G, the yeast fitness was found to be 0.577. A15G A21G G39A: the yeast fitness came to 0.649. As to A15G A42C G52C, the yeast fitness was at most 0.5. Regarding U16C A21G, the yeast fitness was 0.91. As to A15G A20C C60U, the yeast fitness is at most 0.5. The same measure for U16A A37G A40C U47G: at most 0.5; for A15U A40G G52C C62G: at most 0.5. For the variant U16A U32G C55G, the yeast fitness is at most 0.5. Turning to A15U A20C A43C G51A G56C, the yeast fitness was at most 0.5. A15U U16C A40U U59A A70C: the yeast fitness is at most 0.5. Consider U16A G23C C27G C34A G44A, for which the yeast fitness was at most 0.5. For A15G U26A A45G C60U C62A, the yeast fitness was 0.562.

On to A15U A21U, for which the yeast fitness was 0.708. For the variant U16A C31G A65C, the yeast fitness is 0.619. For U16A U47C A70G, the yeast fitness was 0.78. For U16A C31G, the yeast fitness is 0.87. Regarding A15C G58A G68A, the yeast fitness stood at 0.611.

Regarding U16A C24G C60A C61G, the yeast fitness is at most 0.5. Take U16A C31A A40C: the yeast fitness is at most 0.5. With A15U C24A G25A U47C G52C C61G the figure was at most 0.5; with U16A C24G G56A, at most 0.5; with U16A U32C A37U C49G G63A A70U, at most 0.5. Regarding A15U G38C G39A A43C G48A, the yeast fitness was at most 0.5. As for A15U C22G U32A C66A, the yeast fitness is at most 0.5. Turning to U16C A20U G25A U28C C30G, the yeast fitness is at most 0.5. With A15G G39C A69C, the yeast fitness was 0.624. As for A15U U59C, the yeast fitness turned out to be 0.788. For A15G G63A, the yeast fitness came out at 0.926. With A15G C30A G48C, the yeast fitness was at most 0.5. With A15G A36C G67C the figure was at most 0.5; with A15G G58A C62U A69C, 0.685; with A15U A36U C60G, at most 0.5. For the variant U16A C66U, the yeast fitness amounted to 0.897. Regarding A15U G44A G58A G68C, the yeast fitness is at most 0.5. With A15C U54G the figure was 0.537. Regarding A15G C29G A37C A42U A57G G67A, the yeast fitness is at most 0.5. Turning to A15G G44C G68U, the yeast fitness is at most 0.5. On to A15U A36C A40U G58C G67C, for which the yeast fitness was at most 0.5.

For the variant U16A A20C U53C, the yeast fitness was found to be 0.599. On to U16A U35C A45G G56C, for which the yeast fitness was determined as 0.602. For A15U G44C, the yeast fitness came out at 0.727.

As for A15U A20G C30A G63C, the yeast fitness was at most 0.5. The same measure for U16A C22G G48A: 0.994; for U16A G17C A43U A45C C46A C61U: at most 0.5; for A15G G41A: 0.854. Consider U16A G48U, for which the yeast fitness came out at 0.754. The same measure for A15C U28A C34G A43U G68C: at most 0.5; for A15G A42U A57C: 0.532. Take U16A A20G C27U C29A G41C G63A: the yeast fitness was at most 0.5. With A15U C29U C33U the figure was at most 0.5; with A15G A40U, 0.767; with A15G U32A A43U, 0.603. U16C A69U: the yeast fitness is 0.998. As to A15U G63A A69C, the yeast fitness is 0.539.

Consider A15U C27U U28G C33U, for which the yeast fitness was at most 0.5. Take A15U A20C U32G A65C: the yeast fitness came out at 0.537. In the case of A15G C24G C31G G50A, the yeast fitness is at most 0.5. Turning to A15G U32A, the yeast fitness was 0.637.

As to U16A C24A A43G G68A, the yeast fitness is at most 0.5. Consider A15U C60G G67A, for which the yeast fitness was at most 0.5. The same measure for A15G C30A C62G: 0.634; for A15U C22G A37G C55G C60G: at most 0.5; for U16C A20U C24U A65U: at most 0.5. Turning to A15C U26A C31G U32A G63A, the yeast fitness is at most 0.5. With A15U C33G C66U, the yeast fitness was at most 0.5. On to A15G C24A U64C, for which the yeast fitness was at most 0.5. U16A C24U C30G U35A: the yeast fitness amounted to 0.539. As to A15U C22G C31U, the yeast fitness was found to be 0.536.

Turning to A15U C24U C27U, the yeast fitness is at most 0.5.

As to U16A U54C, the yeast fitness was 0.849. Regarding A15G C46G C61G A65G, the yeast fitness came out at 0.756. Turning to U16A C34U A70U, the yeast fitness was at most 0.5.

Consider A15G C34U A40U A69C, for which the yeast fitness is at most 0.5. As for U16C A21C C22U, the yeast fitness was at most 0.5. For A15G A43U C60G, the yeast fitness was at most 0.5. Turning to A15U C34U A57U C60U, the yeast fitness was found to be 0.725. U16A U19G C33U A40C G41A A43C C61G: the yeast fitness is at most 0.5.

Take A15G A36G A37G: the yeast fitness worked out at 0.624. Take U16A A21C C30G A36G G51C G52A: the yeast fitness was at most 0.5. Regarding A15G G58C C62G, the yeast fitness was at most 0.5. As for A15G A37U A40C A43C, the yeast fitness is at most 0.5.

As for A15U U19A A20G A40U A43U C60G C62U A65G, the yeast fitness is at most 0.5. U16A G18C C31U G51C: the yeast fitness was at most 0.5. Turning to A15G U19C A37U C49U G51A, the yeast fitness came to 0.555. For the variant A15G U26G C30U G51U G52A, the yeast fitness was at most 0.5. With A15G U35C A36G A37G C61G G67C the figure was at most 0.5; with A15G G17A C30A C61A, at most 0.5; with A15U A20U C27G C49G, 0.64.

For the variant U16A A20U C24G C33G, the yeast fitness was at most 0.5. In the case of U16A A43G A45C, the yeast fitness is at most 0.5. For A15G C34G C46U, the yeast fitness was at most 0.5. In the case of A15U U28G C33U, the yeast fitness was at most 0.5. With U16A A42U the figure was 0.907; with A15G A20C A43U U54A, at most 0.5. On to A15C G56A G67A, for which the yeast fitness is 0.61. A15G G23C: the yeast fitness was 0.712. On to A15U C31U A70G, for which the yeast fitness amounted to 0.629. With A15G C22G the figure was 0.893; with A15U A45G C49G, at most 0.5.

A15G C29A G58C: the yeast fitness was determined as 0.503. With A15C U19A U64A A65G G67U, the yeast fitness was at most 0.5. U16C A36C: the yeast fitness worked out at 0.675. With A15C U28A C34G A43U G63U U64C the figure was at most 0.5; with A15G C29U, 0.952; with A15U C31U C46G A65G A70U, at most 0.5.

On to U16C A42G G67A, for which the yeast fitness was at most 0.5. On to A15C U47G G68U, for which the yeast fitness was at most 0.5. In the case of U16A G63A, the yeast fitness was 0.798. A15U C29A C34G C62U G68A: the yeast fitness was determined as 0.616. Regarding A15U A57C A65U, the yeast fitness amounted to 0.794.

On to U16A C31A C34G C60U G68U, for which the yeast fitness is at most 0.5.
